# Measured values collected from several papers.
# Protocols differ between the studies behind these lines.
# CYP2C19: Cytochrome P450 2C19 (CYP2C19, Homo sapiens, UniProt P33261)
Compound,tested on,test,test system,conditions,measurement,result
CSc1ccccc1C(=O)NCCn1cc(C(=O)NCc2cccc(C)n2)c(=O)c2cc3c(cc21)OCO3,CYP2C19,"enzyme activity, inhibitor","human, liver microsomes","20 min, without NADPH, with preincubation",IC50,> 100 µM
[N-]=[N+]=N[C@]1(CO)O[C@@H](n2ccc(N)nc2=O)[C@@H](F)[C@@H]1O,A549,"cell growth or viability, ATP luminescence",,72 h,CC50,> 50 µM
CSc1ccccc1C(=O)NCCn1cc(C(=O)NCc2cccc(C)n2)c(=O)c2cc3c(cc21)OC(F)(F)O3,CYP2C19,"enzyme activity, inhibitor","human, liver microsomes","20 min, without NADPH, with preincubation",IC50,> 100 µM
CN(C)C(=O)c1cc2cnc(Nc3ccc(-c4ccc5c(=O)cc(N6CCOCC6)oc5c4)cc3)nc2n1C1CCCC1.Cl,,,"BALB/c mouse, plasma","intravenous, 2 mg/kg",CL/F,11.7 mL/min/kg
C[C@H]1Oc2cc(cnc2N)-c2c(nn(C)c2C#N)CN(C)C(=O)c2ccc(F)cc21,,,"Sprague-Dawley rat, plasma","intravenous, 1 mg/kg, single dose",Tmax,7.8 min
NCc1ccc(-c2nn(Cc3ccncc3)c3ccccc23)o1,,,"male CD-1 mouse, plasma","intravenous, 5 mg/kg",C0,1360 ng/mL
O=c1[nH]cc(F)c(=O)[nH]1,A549,"cell growth or viability, CCK-8",,50 µM,viability,27.3%
CN(CCOc1ccc(CC2SC(=O)NC2=O)cc1)c1ccccn1 (stereo not drawn),A549,"cell growth or viability, resazurin",,72 h,CC50,100 µM
OB(O)c1csc2ccccc12,HFF-1,"cell growth or viability, resazurin",,"50 µM, 24 h",viability,> 75%
C=CCn1c(=O)c2cnc(Nc3ccc(N4CCN(C)CC4)cc3)nc2n1-c1ccc2c(n1)[C@@](O)(CC)CC2,,,"dog, plasma","intravenous, 3 mg/kg",clearance,46 mL/min/kg
CCC(CC)COC(=O)[C@H](C)N[P@](=O)(OC[C@H]1O[C@@](C#N)(c2ccc3c(N)ncnn23)[C@H](O)[C@@H]1O)Oc1ccccc1,A549,"cell growth or viability, resazurin",,72 h,CC50,25 µM
O=C(CCCCCCC(=O)Nc1ccccc1)NO,CYP2C19,"enzyme activity, inhibitor, fluorescence",,,IC50,3.26 µM
